The record followed here is ChEMBL document CHEMBL1156776, “Hybrid inhibitors of phosphatidylinositol 3-kinase (PI3K) and the mammalian target of rapamycin (mTOR): design, synthesis, and superior antitumor activity of novel wortmannin-rapamycin conjugates” (J Med Chem, 2010).

The test system of data set [1] is Plasma. Kind of data set: Stability in mouse plasma in presence of esterase inhibitor sodium fluoride. It counts as ADME, cell-free. The gist of the method: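 Compound was incubated in nude mouse plasma or whole blood at 37 °C for 2 h, with heparin or sodium fluoride/EDTA as anticoagulant. Time-point samples were quenched with acetonitrile, dried, reconstituted and analysed by LC/MS for parent and hydrolysis products.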

Data set [2] has as its system U-87MG ATCC. Kind of data set: Antitumor activity against human U87MG cells xenografted in nude mouse assessed as tumor growth inhibition at 3 mg/kg, iv once weekly. It counts as functional, organism-based. The arrangement: dose 3 mg/kg. The gist of the method: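 U87MG glioma xenografts in nude mice were staged and randomized (n = 10). Dosing was iv once weekly in D5W (days 0, 6 or days 0, 6, 13), with vehicle controls. Tumor volume was measured twice weekly.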

Data set [3] is described as follows: Inhibition of PI3K.
Data set [4] deals with Serine/threonine-protein kinase mTOR (Homo sapiens) (UniProt P42345). As to the kind of experiment: Inhibition of mTOR.
Data set [5] in a line: Stability in mouse plasma assessed as compound remaining after 120 mins relative to basal level. It counts as ADME, cell-free. The note with it: read-out: Stability. The gist of the method: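 Compound was incubated in heparinized plasma at 37 °C for 2 h. Samples taken at various time points were quenched with acetonitrile, dried under nitrogen and reconstituted in methanol/water 20:80. Intact compound was quantified by LC/MS.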

In data set [6] the test system is Plasma. Kind of data set: Stability in human plasma after 5 hrs. In kind it is ADME, cell-free.
Data set [7] relates to Plasma. Kind of data set: Stability in rat plasma after 5 hrs. It counts as ADME, cell-free.
In data set [8] the test system is Plasma. As to the kind of experiment: Stability in mouse plasma after 5 hrs. It counts as ADME, cell-free.
Data set [9] relates to HT-29. As to the kind of experiment: Antitumor activity against human HT-29 cells xenografted in nude mouse assessed as tumor growth inhibition at 5 mg/kg, iv once weekly. The arrangement: dose 5 mg/kg. In kind it is functional, organism-based. The gist of the method: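 HT29 cells from ATCC, cultured by standard methods, grown as tumors in nude mice and randomized into groups (n = 10). Agent formulated in 5% dextrose in water and given iv once weekly. Vehicle-dosed controls. Tumor growth was monitored and analyzed as previously described.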

Data set [10] in a line: Solubility at pH 7.4. It counts as physicochemical. The note with it: buffer.
Data set [11] deals with U-87MG ATCC. As to the kind of experiment: Antitumor activity against human U87MG cells xenografted in nude mouse assessed as inhibition of AKT S473 phosphorylation at 10 mg/kg, iv administered as single dose measured after 2 hrs. On the set-up: dose 10 mg/kg. It counts as functional, organism-based. The gist of the method: (§1)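 Nude mice bearing U87MG tumors got a single iv dose. Tumors were excised 2 h later and analysed by Western blot for phosphoproteins (AKT S473, T308) against vehicle-treated controls.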

Data set [12] is described as follows: Solubility in water. In kind it is physicochemical. Particulars: buffer.
For data set [13], the system named is U-87MG ATCC. Kind of data set: Antitumor activity against human U87MG cells xenografted in nude mouse assessed as inhibition of S6K phosphorylation at 10 mg/kg, iv administered as single dose measured after 2 hrs. It counts as functional, organism-based. The arrangement: dose 10 mg/kg.
Data set [14] deals with U-87MG ATCC. Kind of data set: Antitumor activity against human U87MG cells xenografted in nude mouse assessed as inhibition of AKT T308 phosphorylation at 10 mg/kg, iv administered as single dose measured after 2 hrs. The arrangement: dose 10 mg/kg. In kind it is functional, organism-based. In a few lines:
as §1

For data set [15], the system named is A498. As to the kind of experiment: Antitumor activity against human A498 cells xenografted in nude mouse assessed as tumor growth inhibition at 25 mg/kg, iv once weekly.

Each structure is given as a SMILES string. The source made the active and inactive calls. No cut-off for these calls is given here.

Turning to `COC[C@H]1OC(=O)/C(=C\N(C)CCCN(C)C)C2=C(O)C(=O)C3=C([C@H](OC(C)=O)C[C@]4(C)[C@@H](OC(=O)CCCCC(=O)O[C@@H]5CC[C@@H](C[C@@H](C)[C@@H]6CC(=O)[C@H](C)/C=C(\C)[C@@H](O)[C@@H](OC)C(=O)[C@H](C)C[C@H](C)/C=C/C=C/C=C(\C)[C@@H](OC)C[C@@H]7CC[C@@H](C)[C@@](O)(O7)C(=O)C(=O)N7CCCC[C@H]7C(=O)O6)C[C@H]5OC)CC[C@@H]34)[C@]21C`, the Stability result in data set [1] is “Stable”. In data set [2], the result was Active. Also, the inhibition entry in data set [3] and in data set [4] was “inactive” throughout. Further, in data set [5], the remaining at 2 h came to 4%.

Turning to `C=CCN(/C=C1\C(=O)O[C@H](COC)[C@@]2(C)C1=C(O)C(=O)C1=C2[C@H](OC(C)=O)C[C@]2(C)[C@@H](OC(=O)CCCCCCC(=O)O[C@H]3CC[C@H](C[C@@H](C)[C@@H]4CC(=O)[C@H](C)/C=C(\C)[C@@H](O)[C@@H](OC)C(=O)[C@H](C)C[C@H](C)/C=C/C=C/C=C(\C)[C@@H](OC)C[C@@H]5CC[C@@H](C)[C@@](O)(O5)C(=O)C(=O)N5CCCC[C@H]5C(=O)O4)CC3)CC[C@@H]12)CC=C`, the Stability entry in [6], in [7] and in data set [8] was “Stable” in each case. The inhibition entry in [3] and in data set [4] was “inactive” each time.

`C=CCN(/C=C1\C(=O)O[C@H](COC)[C@@]2(C)C1=C(O)C(=O)C1=C2[C@H](OC(C)=O)C[C@]2(C)[C@@H](OC(=O)CCCCCCC(=O)O[C@@H]3CC[C@@H](C[C@@H](C)[C@@H]4CC(=O)[C@H](C)/C=C(\C)[C@@H](O)[C@@H](OC)C(=O)[C@H](C)C[C@H](C)/C=C/C=C/C=C(\C)[C@@H](OC)C[C@@H]5CC[C@@H](C)[C@@](O)(O5)C(=O)C(=O)N5CCCC[C@H]5C(=O)O4)C[C@H]3OC)CC[C@@H]12)CC=C`: the Stability result in [6], in data set [7] and in data set [8] was “Stable” in each case. The inhibition entry in data set [3] and in [4] was “inactive” each time.

With `COC[C@H]1OC(=O)/C(=C\N(C)CCCN(C)C)C2=C(O)C(=O)C3=C([C@H](OC(C)=O)C[C@]4(C)[C@@H](O)CC[C@@H]34)[C@]21C`, in [9], the outcome was inactive. Further, the solubility in [10] is > 10000 µg/mL.

Take `CO[C@H]1C[C@@H]2CC[C@@H](C)[C@@](O)(O2)C(=O)C(=O)N2CCCC[C@H]2C(=O)O[C@H]([C@H](C)C[C@@H]2CC[C@@H](O)[C@H](OC)C2)CC(=O)[C@H](C)/C=C(\C)[C@@H](O)[C@@H](OC)C(=O)[C@H](C)C[C@H](C)/C=C/C=C/C=C/1C` [SIROLIMUS]: the result in data set [11] and in [14] was inactive. In addition, the solubility result in data set [12] is recorded as “Insoluble”. Moreover, the outcome in data set [13] and in [15] was Active.

In the case of `COC[C@H]1OC(=O)/C(=C\N(C)CCCN(C)C)C2=C(O)C(=O)C3=C([C@H](OC(C)=O)C[C@]4(C)[C@@H](OC(=O)CCCCCCC(=O)O[C@H]5CC[C@H](C[C@@H](C)[C@@H]6CC(=O)[C@H](C)/C=C(\C)[C@@H](O)[C@@H](OC)C(=O)[C@H](C)C[C@H](C)/C=C/C=C/C=C(\C)[C@@H](OC)C[C@@H]7CC[C@@H](C)[C@@](O)(O7)C(=O)C(=O)N7CCCC[C@H]7C(=O)O6)CC5)CC[C@@H]34)[C@]21C`, the inhibition result in data set [3] and in data set [4] was “inactive” in each case.

Take `C=CCN(/C=C1\C(=O)O[C@H](COC)[C@@]2(C)C1=C(O)C(=O)C1=C2[C@H](OC(C)=O)C[C@]2(C)[C@@H](O)CC[C@@H]12)CC=C`: in data set [10], the solubility is > 100 µg/mL.

Consider `COC[C@H]1OC(=O)/C(=C\N(C)CCCN(C)C)C2=C(O)C(=O)C3=C([C@H](OC(C)=O)C[C@]4(C)[C@@H](OC(=O)CCC(=O)O[C@@H]5CC[C@@H](C[C@@H](C)[C@@H]6CC(=O)[C@H](C)/C=C(\C)[C@@H](O)[C@@H](OC)C(=O)[C@H](C)C[C@H](C)/C=C/C=C/C=C(\C)[C@@H](OC)C[C@@H]7CC[C@@H](C)[C@@](O)(O7)C(=O)C(=O)N7CCCC[C@H]7C(=O)O6)C[C@H]5OC)CC[C@@H]34)[C@]21C`, for which, in data set [1], the Stability entry is “Stable”. Besides, the result in data set [2] was Active. The inhibition result in data set [3] and in data set [4] was “inactive” each time. The remaining at 2 h in data set [5] came to 15%.
